Each structure is given as a SMILES string.

Experiment [1] can be described thus: Binding affinity to hairpin double stranded DNA CG base pair in sodium cacodylate buffer at pH 6.8 assessed as triplex-forming ability measuring melting temperature after by UV melting experiment. In a few lines: (§1)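 TFO and hairpin dsDNA target, each strand at 1.89 μM final, in 10 mM sodium cacodylate (pH 6.8) with 100 mM KCl and 50 mM MgCl₂. Annealed in boiling water, then cooled slowly to 5 °C. Melting was followed at 260 nm from 5 to 90 °C at 0.5 °C/min. Tm was taken by the two-point average method, mean of three independent runs.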

A short description of experiment [2]: Binding affinity to hairpin double stranded DNA TA base pair in sodium cacodylate buffer at pH 6.8 assessed as triplex-forming ability measuring melting temperature after by UV melting experiment. A digest of the protocol: as §1
Experiment [3] is described as follows: Binding affinity to hairpin double stranded DNA AT base pair in sodium cacodylate buffer at pH 6.8 assessed as triplex-forming ability measuring melting temperature after by UV melting experiment. In a few lines:
as §1

Experiment [4] in a line: Binding affinity to hairpin double stranded DNA GC base pair in sodium cacodylate buffer at pH 6.8 assessed as triplex-forming ability measuring melting temperature after by UV melting experiment. A digest of the protocol:
as §1

Turning to `Cc1cn([C@H]2C[C@H](O[PH](OCCC#N)(OC[C@H]3O[C@@H](n4cc(C)c(=O)[nH]c4=O)C[C@@H]3O[PH](OCCC#N)(OC[C@H]3O[C@@H](n4cc(C)c(=O)[nH]c4=O)C[C@@H]3O[PH](OCCC#N)(OC[C@H]3O[C@@H](n4cc(C)c(=O)[nH]c4=O)C[C@@H]3O[PH](OCCC#N)(OC[C@H]3O[C@@H](n4cc(C)c(=O)[nH]c4=O)C[C@@H]3O[PH](OCCC#N)(OC(C)[C@H]3O[C@@H](n4ccc(N)nc4=O)C[C@@H]3O[PH](OCCC#N)(OC[C@H]3O[C@@H](n4cc(C)c(=O)[nH]c4=O)C[C@@H]3O[PH](OCCC#N)(OC[C@H]3O[C@@H](CCc4cn(-c5ccccc5C(N)=O)nn4)C[C@@H]3OP(=O)(O)OC[C@H]3O[C@@H](n4cc(C)c(=O)[nH]c4=O)C[C@@H]3O[PH](OCCC#N)(OC(C)[C@H]3O[C@@H](n4ccc(N)nc4=O)C[C@@H]3O[PH](OCCC#N)(OC[C@H]3O[C@@H](n4cc(C)c(=O)[nH]c4=O)C[C@@H]3O[PH](OCCC#N)(OC(C)[C@H]3O[C@@H](n4ccc(N)nc4=O)C[C@@H]3O[PH](OCCC#N)(OC[C@H]3O[C@@H](n4cc(C)c(=O)[nH]c4=O)C[C@@H]3O[PH](OCCC#N)(OC(C)[C@H]3O[C@@H](n4ccc(N)nc4=O)C[C@@H]3O[PH](OCCC#N)(OC[C@H]3O[C@@H](n4cc(C)c(=O)[nH]c4=O)C[C@@H]3O)N(C(C)C)C(C)C)N(C(C)C)C(C)C)N(C(C)C)C(C)C)N(C(C)C)C(C)C)N(C(C)C)C(C)C)N(C(C)C)C(C)C)N(C(C)C)C(C)C)N(C(C)C)C(C)C)N(C(C)C)C(C)C)N(C(C)C)C(C)C)N(C(C)C)C(C)C)N(C(C)C)C(C)C)N(C(C)C)C(C)C)[C@@H](CO)O2)c(=O)[nH]c1=O` (stereo partly drawn), the Tm in experiment [1] is 20 °C; in experiment [2] it was 18 °C; in experiment [3], 16 °C; in experiment [4] it was 19 °C.

In the case of `Cc1cn([C@H]2C[C@H](O[PH](OCCC#N)(OC[C@H]3O[C@@H](n4cc(C)c(=O)[nH]c4=O)C[C@@H]3O[PH](OCCC#N)(OC[C@H]3O[C@@H](n4cc(C)c(=O)[nH]c4=O)C[C@@H]3O[PH](OCCC#N)(OC[C@H]3O[C@@H](n4cc(C)c(=O)[nH]c4=O)C[C@@H]3O[PH](OCCC#N)(OC[C@H]3O[C@@H](n4cc(C)c(=O)[nH]c4=O)C[C@@H]3O[PH](OCCC#N)(OC(C)[C@H]3O[C@@H](n4ccc(N)nc4=O)C[C@@H]3O[PH](OCCC#N)(OC[C@H]3O[C@@H](n4cc(C)c(=O)[nH]c4=O)C[C@@H]3O[PH](OCCC#N)(OC[C@H]3O[C@@H](CCc4cn(-c5cccc(NC(N)=O)c5)nn4)C[C@@H]3OP(=O)(O)OC[C@H]3O[C@@H](n4cc(C)c(=O)[nH]c4=O)C[C@@H]3O[PH](OCCC#N)(OC(C)[C@H]3O[C@@H](n4ccc(N)nc4=O)C[C@@H]3O[PH](OCCC#N)(OC[C@H]3O[C@@H](n4cc(C)c(=O)[nH]c4=O)C[C@@H]3O[PH](OCCC#N)(OC(C)[C@H]3O[C@@H](n4ccc(N)nc4=O)C[C@@H]3O[PH](OCCC#N)(OC[C@H]3O[C@@H](n4cc(C)c(=O)[nH]c4=O)C[C@@H]3O[PH](OCCC#N)(OC(C)[C@H]3O[C@@H](n4ccc(N)nc4=O)C[C@@H]3O[PH](OCCC#N)(OC[C@H]3O[C@@H](n4cc(C)c(=O)[nH]c4=O)C[C@@H]3O)N(C(C)C)C(C)C)N(C(C)C)C(C)C)N(C(C)C)C(C)C)N(C(C)C)C(C)C)N(C(C)C)C(C)C)N(C(C)C)C(C)C)N(C(C)C)C(C)C)N(C(C)C)C(C)C)N(C(C)C)C(C)C)N(C(C)C)C(C)C)N(C(C)C)C(C)C)N(C(C)C)C(C)C)N(C(C)C)C(C)C)[C@@H](CO)O2)c(=O)[nH]c1=O` (stereo partly drawn), the Tm came out at 27 °C in experiment [1], 28 °C in experiment [2], 23 °C in experiment [3] and 23 °C in experiment [4].

The record behind these values is ChEMBL document CHEMBL2413013, “Triplex-forming ability of oligonucleotides containing 1-aryl-1,2,3-triazole nucleobases linked via a two atom-length spacer” (Bioorg Med Chem, 2013).
